Assay [1] concerns the target T1, Adenosine receptor A2b (Homo sapiens, UniProt P29275).
T1 sequence (P29275 whole entry): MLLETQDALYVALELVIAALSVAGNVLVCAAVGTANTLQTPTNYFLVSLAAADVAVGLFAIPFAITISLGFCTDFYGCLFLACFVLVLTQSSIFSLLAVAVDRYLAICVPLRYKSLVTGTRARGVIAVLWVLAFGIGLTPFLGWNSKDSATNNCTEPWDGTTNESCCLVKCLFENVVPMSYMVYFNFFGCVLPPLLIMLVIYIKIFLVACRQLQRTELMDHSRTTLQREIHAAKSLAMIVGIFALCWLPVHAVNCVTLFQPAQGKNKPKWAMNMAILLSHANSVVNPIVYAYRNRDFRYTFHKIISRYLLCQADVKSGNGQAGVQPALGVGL
It is filed as functional, cell-based, CHO.

For assay [2], the target named is T2, Adenosine receptor A3 (Homo sapiens, UniProt P0DMS8).
T2 sequence (P0DMS8 whole entry): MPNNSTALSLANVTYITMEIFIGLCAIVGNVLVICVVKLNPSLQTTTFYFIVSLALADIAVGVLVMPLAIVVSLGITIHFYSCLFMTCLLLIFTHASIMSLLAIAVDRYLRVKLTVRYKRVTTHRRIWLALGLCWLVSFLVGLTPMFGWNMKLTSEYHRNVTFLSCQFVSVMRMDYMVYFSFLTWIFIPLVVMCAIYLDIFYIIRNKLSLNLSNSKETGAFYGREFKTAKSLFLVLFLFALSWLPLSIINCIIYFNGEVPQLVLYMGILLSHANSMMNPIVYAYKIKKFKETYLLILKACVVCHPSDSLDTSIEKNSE
Kind of assay: Antagonist activity at human adenosine A3 receptor expressed in forskolin-stimulated CHO cells assessed as inhibition of Cl-IB-MECA-induced cAMP production by competition protein binding assay. The class given is functional, cell-based. The gist of the method: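 CHO cells stably expressing human A3 receptor were harvested with dilute trypsin and preincubated for 10 min at 37 °C in pH 7.4 buffer with 2 IU/mL adenosine deaminase and the phosphodiesterase inhibitor Ro 20-1724. Antagonism of 100 nM Cl-IB-MECA was run with forskolin present. The reaction was stopped with cold 6% TCA and extracted with ether. cAMP was read against [3H]cAMP and bovine adrenal binding protein. IC50 came from sigmoid fitting.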
For orientation: Changes in cAMP serve as a functional read-out for many G protein-coupled receptors.

For the next assay, the target named is Adenosine receptor A2a (Homo sapiens, UniProt P29274). Kind of assay: Displacement of [3H]-ZM 241385 from human adenosine A2A receptor expressed in CHO cells after 60 mins by liquid scintillation counting. It is filed as cell-based. (In general: Displacement assays read how much labelled ligand stays bound in the presence of the test substance.)
Sequence of Adenosine receptor A2a (P29274 whole entry): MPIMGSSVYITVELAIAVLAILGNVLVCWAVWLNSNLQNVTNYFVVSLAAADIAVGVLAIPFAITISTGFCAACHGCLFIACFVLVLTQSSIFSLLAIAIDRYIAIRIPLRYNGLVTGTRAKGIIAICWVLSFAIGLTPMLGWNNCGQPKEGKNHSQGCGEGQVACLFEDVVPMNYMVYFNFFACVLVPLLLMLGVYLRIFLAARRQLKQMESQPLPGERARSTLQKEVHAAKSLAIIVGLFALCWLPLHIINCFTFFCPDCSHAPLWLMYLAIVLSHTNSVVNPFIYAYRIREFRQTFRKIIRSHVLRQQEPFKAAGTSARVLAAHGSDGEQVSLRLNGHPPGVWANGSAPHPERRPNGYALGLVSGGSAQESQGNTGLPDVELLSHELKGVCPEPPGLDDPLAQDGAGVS
The target in assay [3] is T2, Adenosine receptor A3. The assay is described as follows: Displacement of [3H]-MRE-3008-F20 from human adenosine A3 receptor expressed in CHO cells after 120 mins by liquid scintillation counting. It is filed as cell-based.
A further assay addresses T3, Adenosine receptor A1 (Homo sapiens, UniProt P30542).
T3 sequence (P30542 whole entry): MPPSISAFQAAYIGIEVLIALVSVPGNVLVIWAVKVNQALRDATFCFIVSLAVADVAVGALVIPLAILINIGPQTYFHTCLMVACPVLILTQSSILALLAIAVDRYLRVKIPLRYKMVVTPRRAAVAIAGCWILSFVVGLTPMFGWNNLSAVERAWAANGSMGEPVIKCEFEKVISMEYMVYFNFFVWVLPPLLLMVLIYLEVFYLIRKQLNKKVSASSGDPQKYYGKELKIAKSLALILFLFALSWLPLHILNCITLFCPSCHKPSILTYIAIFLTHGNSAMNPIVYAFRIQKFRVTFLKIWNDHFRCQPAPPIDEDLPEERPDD
The assay is described as follows: Displacement of [3H]-DPCPX from human adenosine A1 receptor expressed in CHO cells after 120 mins by liquid scintillation counting. The class given is cell-based.

The target in assay [4] is T1, Adenosine receptor A2b. Kind of assay: biochemical.

With `CCCn1cc2nc(NC(=O)Nc3ccc(OC)cc3)n3nc(-c4ccco4)nc3c2c1`, the IC50 (as a rule, the concentration that inhibits the measured activity by half) against Adenosine receptor A2b [1] came to 906 nM; on Adenosine receptor A3 [2] it was 50 nM. In addition, the Ki – broadly, a measure of affinity in units of concentration, obtained from inhibition or displacement – on Adenosine receptor A2a came to 200 nM; at Adenosine receptor A3 [3], 10 nM; on Adenosine receptor A1, 743 nM.

Consider `Nc1nc2c(cnn2CCCc2ccccc2)c2nc(-c3ccco3)nn12` [SCH-63390], for which the inhibitory constant (Ki) at Adenosine receptor A2b [4] and at Adenosine receptor A3 [3] was > 10000 nM each time.

On to `CCCn1cc2nc(NC(=O)Nc3ccc(OC)cc3)n3nc(-c4ccco4)nc3c2n1`, for which the 50% inhibitory concentration (IC50) worked out at 863 nM on Adenosine receptor A2b [1] and 250 nM at Adenosine receptor A3 [2]. The figures for the inhibitory constant (Ki) on Adenosine receptor A2a, at Adenosine receptor A3 [3] and at Adenosine receptor A1 were 208 nM, 50 nM and 240 nM, respectively.

Source of the values: ChEMBL document CHEMBL1932966, “Pyrrolo- and pyrazolo-[3,4-e][1,2,4]triazolo[1,5-c]pyrimidines as adenosine receptor antagonists” (Bioorg Med Chem, 2012).
